Laboratory results as given in ChEMBL document CHEMBL2440054, “Largazole Arrests Cell Cycle at G1 Phase and Triggers Proteasomal Degradation of E2F1 in Lung Cancer Cells” (ACS Med Chem Lett, 2013).
The source made the active and inactive calls.

Legend:
NCI-H1975 = test: Cytotoxicity against human NCI-H1975 cells after 48 hrs by CCK-8 assay; format: functional, cell-based; conditions: NCI-H1975, 48 h
Procedure, shortened: (§1)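 Cells treated with a range of largazole concentrations for 48 h. Proliferation read by CCK-8 assay; IC50 derived from the concentration series.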

[1] = biological target: T1, Retinoblastoma-associated protein (Homo sapiens) (UniProt P06400); test: Dephosphorylation of Rb in human A549 cells at 0.1 uM after 6 to 12 hrs by Western blotting analysis; format: cell-based
T1 sequence (whole entry): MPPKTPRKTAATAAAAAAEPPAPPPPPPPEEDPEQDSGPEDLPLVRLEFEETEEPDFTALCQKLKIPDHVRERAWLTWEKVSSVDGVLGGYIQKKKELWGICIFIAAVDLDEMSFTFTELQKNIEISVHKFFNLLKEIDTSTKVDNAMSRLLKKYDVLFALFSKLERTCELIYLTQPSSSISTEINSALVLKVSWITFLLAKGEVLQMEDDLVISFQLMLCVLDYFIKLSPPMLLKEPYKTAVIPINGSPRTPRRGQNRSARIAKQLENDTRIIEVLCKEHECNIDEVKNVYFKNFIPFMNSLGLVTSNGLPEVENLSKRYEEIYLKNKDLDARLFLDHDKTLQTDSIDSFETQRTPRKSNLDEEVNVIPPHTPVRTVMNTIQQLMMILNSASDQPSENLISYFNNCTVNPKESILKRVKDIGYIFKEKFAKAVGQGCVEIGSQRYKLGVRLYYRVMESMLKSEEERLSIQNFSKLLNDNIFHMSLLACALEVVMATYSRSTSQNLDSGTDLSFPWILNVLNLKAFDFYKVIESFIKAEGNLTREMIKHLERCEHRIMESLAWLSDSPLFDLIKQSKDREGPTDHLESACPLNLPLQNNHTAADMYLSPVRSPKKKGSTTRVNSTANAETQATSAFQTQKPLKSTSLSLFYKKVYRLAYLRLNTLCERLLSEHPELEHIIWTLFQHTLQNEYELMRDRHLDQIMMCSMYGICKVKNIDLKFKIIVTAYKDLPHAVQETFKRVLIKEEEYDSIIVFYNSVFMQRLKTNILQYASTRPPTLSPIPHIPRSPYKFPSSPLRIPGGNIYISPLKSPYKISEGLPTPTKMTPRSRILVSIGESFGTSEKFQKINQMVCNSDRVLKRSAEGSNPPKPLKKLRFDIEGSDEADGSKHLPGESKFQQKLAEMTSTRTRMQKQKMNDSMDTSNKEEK

A549 [2] = test: Growth inhibition of human A549 cells at 0.1 uM after 24 to 48 hrs by trypan blue exclusion assay; format: functional, cell-based
Procedure, shortened: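 Cells treated with largazole for indicated times. Viability evaluated by trypan blue exclusion.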

A549 [3] = test: Upregulation of p21 protein expression in human A549 cells at 0.1 uM after 6 hrs by Western blotting analysis; format: functional, cell-based
Procedure, shortened: (§2)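 A549 cells exposed to 0.1 μM over a time course, then lysed and Western blotted for G1 regulators including p21 and p27.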

A549 [4] = test: Downregulation of E2F1 in human A549 cell nucleus at 0.1 uM after 6 to 24 hrs by Western blotting analysis; format: functional, cell-based
Procedure, shortened: (§3)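 A549 cells exposed to 0.1 μM largazole for indicated times. Cytoplasmic and nuclear fractions separated, then Western blotted for E2F1.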

A549 [5] = test: Downregulation of E2F1 in human A549 cell cytoplasm at 0.1 uM after 6 to 24 hrs by Western blotting analysis; format: functional, cell-based; procedure, shortened: as §3
A549 [6] = test: Cytotoxicity against human A549 cells after 48 hrs by CCK-8 assay; format: functional, cell-based; conditions: A549, 48 h; procedure, shortened: as §1
[7] = biological target: Histone deacetylase 1 (Homo sapiens) (UniProt Q13547); conditions: 16HBE, 0.1 uM
[8] = biological target: Transcription factor E2F1 (Homo sapiens) (UniProt Q01094); test: Induction of E2F1 degradation in human NCI-H460 cells at 0.1 uM after 12 to 24 hrs by Western blotting analysis; format: cell-based
Procedure, shortened: (§4)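 Each cell line (16-HBE, 95D, L78, H1975, H460) treated with 0.1 μM largazole for indicated times. Lysates Western blotted for E2F1.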

A549 [9] = test: Upregulation of p27 protein expression in human A549 cells at 0.1 uM after 12 hrs by Western blotting analysis; format: functional, cell-based; procedure, shortened: as §2
A549 [10] = test: Downregulation of E2F1 protein expression in human A549 cells at 0.1 uM by Western blotting analysis; format: functional, cell-based; conditions: TDE = time-dependent effect
Procedure, shortened: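 A549 cells treated with 0.1 μM largazole over a time course, or with a range of concentrations for 12 h. Lysates Western blotted for E2F1.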

[11] = biological target: Transcription factor E2F1 (Homo sapiens) (UniProt Q01094); test: Induction of E2F1 degradation in human 95-D cells at 0.1 uM after 12 to 24 hrs by Western blotting analysis; format: cell-based; procedure, shortened: as §4
A549 [12] = test: Induction of apoptosis in human A549 cells assessed as downregulation of pro-caspase-9 protein expression at 0.1 uM after 48 hrs by Western blotting analysis; format: functional, cell-based
Procedure, shortened: (§5)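 A549 cells given largazole 0.1 μM for indicated times, lysed, and Western blotted for pro-/cleaved caspase-9, caspase-8, pro-/active caspase-3 and PARP.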

[13] = biological target: T1, Retinoblastoma-associated protein (Homo sapiens); test: Dephosphorylation of Rb in human A549 cells assessed as increase in Rb-E2F1 interaction at 0.1 uM after 8 hrs by immunoprecipitation and Western blotting analysis; format: cell-based
Procedure, shortened: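 A549 cells treated with 0.1 μM largazole for 8 h and lysed. Lysates immunoprecipitated, then Western blotted with the indicated antibodies.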

[14] = biological target: Histone deacetylase 1 (Homo sapiens) (UniProt Q13547); conditions: A549, 0.1 uM
[15] = biological target: Transcription factor E2F1 (Homo sapiens) (UniProt Q01094); test: Induction of E2F1 degradation in human A549 cells at 0.1 uM after 12 hrs by Western blotting analysis in presence of proteasome inhibitor bortezomib; format: cell-based
Procedure, shortened: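 A549 cells pretreated 2 h with bortezomib (100 nM) or MG-132 (10 μM), then given largazole 0.1 μM for a further 12 h. Lysates Western blotted for E2F1.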

NCI-H460 [16] = test: Cell cycle arrest in human NCI-H460 cells assessed as accumulation at S phase at 0.1 uM after 24 hrs by propidium iodide staining-based flow cytometric analysis (reference value: 31.6%); format: functional
A549 [17] = test: Induction of apoptosis in human A549 cells assessed as effect on caspase-8 protein expression at 0.1 uM after 48 hrs by Western blotting analysis; format: functional, cell-based; procedure, shortened: as §5
[18] = biological target: Transcription factor E2F1 (Homo sapiens) (UniProt Q01094); test: Inhibition of E2F1 in human A549 cells assessed as downregulation of DHFR gene expression at 0.1 uM after 6 to 36 hrs by RT-PCR analysis; format: cell-based
Procedure, shortened: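 A549 cells given 0.1 μM over a time course. RNA extracted and RT-PCR run with gene-specific primers. Bands quantified by densitometry and normalized to GAPDH.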

NCI-H460 [19] = test: Cell cycle arrest in human NCI-H460 cells assessed as accumulation at S phase at 0.06 uM after 24 hrs by propidium iodide staining-based flow cytometric analysis (reference value: 31.6%); format: functional
A549 [20] = test: Cell cycle arrest in human A549 cells assessed as accumulation at G1 phase at 0.1 uM after 24 hrs by propidium iodide staining-based flow cytometric analysis (reference value: 48.3%); format: functional
A549 [21] = test: Effect on CDK4 protein expression in human A549 cells at 0.1 uM after 6 to 36 hrs by Western blotting analysis; format: functional, cell-based
Procedure, shortened: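 A549 cells exposed to 0.1 μM largazole over a time course, lysed, and Western blotted for cyclin D1, CDK2, CDK4, p21 and p27.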

Chain of Transcription factor E2F1 (Homo sapiens) (Q01094 whole entry): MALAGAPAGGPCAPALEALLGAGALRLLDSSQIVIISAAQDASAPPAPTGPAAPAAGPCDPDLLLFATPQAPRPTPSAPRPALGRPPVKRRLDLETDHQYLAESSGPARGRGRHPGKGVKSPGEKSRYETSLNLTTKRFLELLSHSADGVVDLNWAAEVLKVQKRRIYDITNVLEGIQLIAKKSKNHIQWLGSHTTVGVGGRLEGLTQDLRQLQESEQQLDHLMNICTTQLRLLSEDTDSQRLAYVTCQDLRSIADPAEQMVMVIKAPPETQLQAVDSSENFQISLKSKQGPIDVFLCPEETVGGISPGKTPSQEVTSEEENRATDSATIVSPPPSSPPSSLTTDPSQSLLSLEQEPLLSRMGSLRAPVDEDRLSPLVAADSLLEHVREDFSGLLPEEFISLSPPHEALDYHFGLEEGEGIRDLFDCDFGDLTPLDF
Chain of Histone deacetylase 1 (Homo sapiens) (Q13547 whole entry): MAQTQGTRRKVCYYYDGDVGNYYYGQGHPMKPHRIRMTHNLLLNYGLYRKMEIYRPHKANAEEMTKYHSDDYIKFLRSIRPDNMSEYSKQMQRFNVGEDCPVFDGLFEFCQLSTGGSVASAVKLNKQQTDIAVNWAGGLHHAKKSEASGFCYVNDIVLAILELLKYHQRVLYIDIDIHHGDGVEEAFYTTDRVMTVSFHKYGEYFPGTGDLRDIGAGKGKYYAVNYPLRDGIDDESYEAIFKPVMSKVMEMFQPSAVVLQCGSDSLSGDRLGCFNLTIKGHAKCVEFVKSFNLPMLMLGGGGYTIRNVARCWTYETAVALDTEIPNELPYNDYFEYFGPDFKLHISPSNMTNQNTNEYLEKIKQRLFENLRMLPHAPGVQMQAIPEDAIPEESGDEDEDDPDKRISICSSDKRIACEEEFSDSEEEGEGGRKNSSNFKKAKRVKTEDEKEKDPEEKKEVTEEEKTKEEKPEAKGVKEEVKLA

CCCCCCCC(=O)SCC/C=C/[C@@H]1CC(=O)NCc2nc(cs2)C2=N[C@@](C)(CS2)C(=O)N[C@@H](C(C)C)C(=O)O1 [LARGAZOLE]
inactive: Activity [15] | Activity (A549 [17]) | Activity (A549 [21])
active: Activity [1] | growth inhibition (GI) (A549 [2]) | Activity (A549 [3]) | Activity (A549 [4]) | Activity (A549 [5]) | inhibition [7] | Activity [8] | Activity (A549 [9]) | Activity (A549 [10]) tde | Activity [11] | Activity (A549 [12]) | Activity [13] | inhibition [14] | inhibition [18]
83 nM: IC50 (NCI-H1975)
88.2%: Activity (A549 [20])
77 nM: IC50 (A549 [6])
10.6%: Activity (NCI-H460 [16])
10.4%: Activity (NCI-H460 [19])
